Measured values reported in ChEMBL document CHEMBL4321808, “Heteroaryl Phosphonates as Noncovalent Inhibitors of Both Serine- and Metallocarbapenemases” (J Med Chem, 2019).
One block for each compound: values may come before it.

Tests used:
[1] = Inhibition of N-terminal 6x-His/Sumo-tagged NDM-1 (29 to 270 residues) (unknown origin) expressed in Escherichia coli BL21 (DE3) assessed as reduction in nitrocefin hydrolysis by spectrophotometry; design: species or system Bacteria
Summary of the method: (§1)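 Metallo-enzyme assay in 50 mM HEPES pH 7.2 with 50 µM zinc sulfate, 0.01% Triton X-100 and 20 µg/mL BSA, 37 °C. NDM-1 was construct 1 with the His/SUMO tag cleaved, at 2 nM; VIM-2 had its His tag TEV-cleaved, at 0.5 nM.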

[2] = Inhibition of N-terminal 6x-His-tagged Klebsiella pneumoniae KPC2 (25 to 293 residues) assessed as reduction in nitrocefin hydrolysis by spectrophotometry
Summary of the method: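 Purified recombinant KPC-2 at 1 nM in 100 mM Tris-HCl pH 7.0 with 0.01% Triton X-100, 37 °C, reaction started by enzyme. IC50 from sigmoidal fit; Ki by Cheng-Prusoff using the nitrocefin Km. Run in duplicate, or once or in triplicate for some compounds.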

[3] = Inhibition of N-terminal 6x-His-tagged VIM-2 (unknown origin) expressed in Escherichia coli Rosetta 2 (DE3) assessed as reduction in nitrocefin hydrolysis by spectrophotometry; design: species or system Bacteria
Summary of the method: as §1, with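 “nM. Nitrocefin hydrolysis read at 486 nm; IC50 from sigmoidal fit, Ki by Cheng-Prusoff; mostly duplicate.” for “nM.”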

[4] = Permeability in MDCK-MDR1 cells assessed as drug recovery; format: ADME, cell-based, Canis lupus familiaris; details: dog
Escherichia coli [5] = assay: Antimicrobial activity against Escherichia coli 5980 expressing NDM1 assessed as inhibition of microbial growth incubated for 18 to 20 hrs by CLSI based method; format: organism-based
Summary of the method: (§2)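 CLSI broth microdilution in MHBII. Compound tested alone in serial two-fold dilutions, 128–0.12 µg/mL. Inoculum was set to 0.5 McFarland and diluted to about 5×10^5 CFU per well. Plates incubated at 35 °C for 18–20 h. MIC read as the lowest concentration with no visible growth; an un-inoculated plate served as solubility control.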

[6] = molecular target: Metallo-beta-lactamase type 2 (Klebsiella pneumoniae) (UniProt C7C422); assay: Inhibition of NDM-1 in Klebsiella pneumoniae 5979 assessed as potentiation of imipenem-induced antimicrobial activity by measuring imipenem MIC incubated for 18 to 20 hrs by CLSI based method (reference value: <[…] ug/ml)
Escherichia coli [7] = assay: Inhibition of NDM-1 in Escherichia coli 5980 assessed as potentiation of imipenem-induced antimicrobial activity by measuring imipenem MIC incubated for 18 to 20 hrs by CLSI based method (reference value: 8 ug/ml)
Summary of the method: (§3)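 CLSI broth microdilution in MHBII. […] Inoculum about 5×10^5 CFU per well, incubated at 35 °C for 18–20 h. Imipenem MIC read as absence of visible growth.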

Enterobacter cloacae [8] = assay: Antimicrobial activity against Enterobacter cloacae 5981 expressing NDM1 assessed as inhibition of microbial growth incubated for 18 to 20 hrs by CLSI based method; format: functional; summary of the method: as §2
[9] = molecular target: Beta-lactamase VIM-2 (Pseudomonas aeruginosa) (UniProt Q9K2N0); details: 4698
Klebsiella pneumoniae [10] = assay: Antimicrobial activity against Klebsiella pneumoniae 5979 expressing NDM1 assessed as inhibition of microbial growth incubated for 18 to 20 hrs by CLSI based method; format: organism-based; summary of the method: as §2
Pseudomonas aeruginosa = assay: Antimicrobial activity against Pseudomonas aeruginosa 4698 expressing VIM2 assessed as inhibition of microbial growth incubated for 18 to 20 hrs by CLSI based method; format: organism-based; summary of the method: as §2
Enterobacter cloacae [11] = assay: Inhibition of NDM-1 in Enterobacter cloacae 5981 assessed as potentiation of imipenem-induced antimicrobial activity by measuring imipenem MIC incubated for 18 to 20 hrs by CLSI based method (reference value: 2 ug/ml); summary of the method: as §3
Klebsiella pneumoniae [12] = assay: Antimicrobial activity against Klebsiella pneumoniae 4683 expressing KPC2 assessed as inhibition of microbial growth incubated for 18 to 20 hrs by CLSI based method; format: organism-based; summary of the method: as §2

Sequence of Metallo-beta-lactamase type 2 (Klebsiella pneumoniae) (C7C422 whole entry): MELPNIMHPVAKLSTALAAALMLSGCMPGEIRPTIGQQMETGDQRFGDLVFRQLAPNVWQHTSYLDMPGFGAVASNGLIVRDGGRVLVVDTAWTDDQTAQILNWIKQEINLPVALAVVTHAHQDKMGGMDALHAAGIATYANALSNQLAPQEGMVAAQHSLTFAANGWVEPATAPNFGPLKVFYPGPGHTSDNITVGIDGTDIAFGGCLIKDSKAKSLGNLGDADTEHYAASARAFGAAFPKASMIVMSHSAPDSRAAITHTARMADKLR

Ki [2]: 8.5 µM
SMILES: Cc1cc(F)c2c(CP(=O)(O)O)cc(=O)oc2c1
Ki ([1]; read-out: Ki): 230 µM
Ki [3]: 3.3 µM

Drug recovery [4]: 97%
SMILES: CC(C)NCC(O)COc1cccc2ccccc12 (stereo not drawn) [PROPRANOLOL]

Ki [2]: 11.9 µM
SMILES: COc1cc(C)cc2oc(=O)cc(CP(=O)(O)O)c12

MIC (Escherichia coli [5]): > 128 µg/mL
MIC [6]: 32 µg/mL
MIC (Escherichia coli [7]): 2 µg/mL
MIC (Enterobacter cloacae [8]): > 128 µg/mL
MIC [9]: > 64 µg/mL
MIC (Klebsiella pneumoniae [10]): > 128 µg/mL
MIC (Pseudomonas aeruginosa): > 128 µg/mL
MIC (Enterobacter cloacae [11]): 2 µg/mL
MIC (Klebsiella pneumoniae [12]): > 128 µg/mL
SMILES: O=c1cc(CP(=O)(O)O)c2ccccc2[nH]1
Ki ([1]; read-out: Ki): 190 µM
Ki [3]: 6.4 µM

Further lines, the compound ahead of its results:

SMILES: O=P(O)(O)Cc1cccc2cccnc12
Ki [3]: 22.3 µM

SMILES: Cn1c(=O)cc(CP(=O)(O)O)c2ccccc21
Ki ([1]; read-out: Ki): 81 µM
Ki [3]: 7.5 µM

SMILES: O=c1cc(CP(=O)(O)O)c2c(F)cc(F)cc2o1
Ki [1]: Not Active
Ki [3]: 3.3 µM

SMILES: Cc1cc2oc(=O)cc(CP(=O)(O)O)c2cc1C
Ki ([1]; read-out: Ki): 44.3 µM
Ki [3]: 2.1 µM
